The text below walks through data of article PMC12855199 (Scientific Reports, 2025).

The subject of one data set is C. elegans N2 strain. The data set is described as follows: In vitro nematocidal. Set-up: species or system Caenorhabditis elegans. A digest of the protocol:
(§1)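 C. elegans strains kept on NGM with E. coli. L1 obtained by bleaching and hatching eggs on unseeded NGM at 20 °C (~24 h). Thirty L1 per well, in triplicate, exposed in M9 to test compound at final 10–100,000 ng/mL with 0.5% DMSO, 72 h, 20 °C. Controls: DMSO, albendazole, ivermectin. Motility scored visually by inverted microscope; no movement = dead. EC50 by nonlinear regression; three independent replicates.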

In a further data set the test system is C. elegans CB347 strain. The data set is described as follows: In vitro nematocidal. Set-up: species or system Caenorhabditis elegans. A digest of the protocol: as §1
A further data set relates to C. elegans JD608 strain. Description: In vitro nematocidal. The conditions noted are these: Caenorhabditis elegans, 72 h. An outline of the steps:
as §1

Data set [1] in a line: MTT cytotoxicity testing on HepG2. The conditions noted are these: human, HepG2 cells. Type of data set: cell-based, human. An outline of the steps: (§2)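 Cells seeded at 20,000/well in MEM with 10% FBS, grown 24 h at 37 °C under 5% CO₂. Medium then replaced by test compound at final 10–100,000 ng/mL in MEM with 0.5% DMSO, 24 h. MTT added for 4 h; formazan dissolved in 4 mM HCl/0.1% NP-40 in isopropanol. Absorbance read at 590 nm, reference 620 nm. Viability relative to untreated; CC50 by nonlinear regression; three independent replicates.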

A short description of data set [2]: MTT cytotoxicity testing on Caco-2. The format is cell-based, human. The conditions noted are these: human, Caco-2 cells. A digest of the protocol:
as §2

Data set [3] relates to T. spiralis muscle-stage larvae (L1). Description: In vitro nematocidal. Set-up: species or system Trichinella spiralis. A digest of the protocol:
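Female ICR mice (8 weeks old) were infected orally with 100 larvae. Muscle larvae were recovered at day 60 by 0.7% pepsin/0.7% HCl digestion and kept in RPMI with 10% FCS and penicillin/streptomycin. Thirty larvae per well, in triplicate, with test compound at final 10–100,000 ng/mL and 0.5% DMSO, 72 h, 37 °C. Controls: DMSO, albendazole, ivermectin. EC50 by nonlinear regression; three independent replicates.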

Data set [4] concerns T. spiralis muscle larvae. The arrangement: species or system Trichinella spiralis. An outline of the steps:
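Muscle larvae were exposed to one concentration of test compound or to 0.5% DMSO. Extraction: cold methanol twice, then water, with freeze–thaw cycles and centrifugation at 4 °C; pooled extracts dried. Separation on C18 at 40 °C, 0.3 mL/min, formic acid water/acetonitrile gradient. Q-TOF ESI±, IDA with survey scan m/z 100–1000; pooled QCs. Processed in MS-DIAL and MetaboAnalyst; 3 biological × 2 technical replicates.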

For data set [5] the following is noted: no reference given; cited from earlier work.
For another data set, the system named is HepG2 cells. The data set is described as follows: MTT cytotoxicity testing on HepG2. Type of data set: cell-based, human. The conditions noted are these: HepG2, 24 h exposure, MTT; mean ± S.E. A digest of the protocol:
as §2

For a further data set, the system named is Caco-2 cells. The data set is described as follows: MTT cytotoxicity testing on Caco-2. The format is cell-based, human. The conditions noted are these: Caco-2, 24 h exposure, MTT; mean ± S.E. A digest of the protocol:
as §2

The mark [6] stands for this setting: T. spiralis metabolite, quercetin at EC50 vs DMSO.
Where [7] appears, read: T. spiralis, quercetin at EC50 vs DMSO control.

Some results are limits rather than exact numbers.

With `C[C@@H]1O[C@@H](O[C@H]2[C@H](Oc3cc(O)c4c(c3)O[C@H](c3ccc(O)cc3)CC4=O)O[C@H](CO)[C@@H](O)[C@@H]2O)[C@H](O)[C@H](O)[C@H]1O` [Naringin, naringin], the concentration giving a half-maximal response (EC50) in the data set on C. elegans N2 strain (Caenorhabditis elegans, 72 h) is over 1000 µM; in the data set with C. elegans CB347 strain (Caenorhabditis elegans, 72 h), over 1000 µM; in the data set with C. elegans JD608 strain, over 1000 µM. For the same molecule, the CC50 at 24 h was over 1000 µM in data set [1] and 249 ± 65.3 µM in data set [2].

For `COc1ccc(-c2cc(=O)c3c(OC)c(OC)c(OC)c(OC)c3o2)cc1` [Tangeretin, tangeretin], the EC50 was over 1000 µM with C. elegans N2 strain (Caenorhabditis elegans, 72 h); over 1000 µM in the data set on C. elegans CB347 strain (Caenorhabditis elegans, 72 h); 43.1 ± 11.2 µM with C. elegans JD608 strain. Besides, the CC50 at 24 h in data set [1] is 251 ± 35 µM; in data set [2], 531 ± 70.3 µM.

As for `COc1ccc([C@@H]2CC(=O)c3c(O)cc(O)cc3O2)cc1O` [Hesperetin, hesperetin], the EC50 with C. elegans N2 strain (Caenorhabditis elegans, 72 h) is 283 ± 23.9 µM; with C. elegans CB347 strain (Caenorhabditis elegans, 72 h), over 1000 µM; with C. elegans JD608 strain, 51.7 ± 2.92 µM. In addition, the half-maximal cytotoxic concentration (CC50) at 24 h in [1] is over 1000 µM; in [2], 56.3 ± 6.18 µM.

Molecule `O=c1c(O)c(-c2ccc(O)c(O)c2)oc2cc(O)cc(O)c12` [Quercetin, quercetin] showed a concentration giving a half-maximal response (EC50) with C. elegans N2 strain (Caenorhabditis elegans, 72 h) of 80.5 ± 20.3 µM. In the data set on C. elegans CB347 strain (Caenorhabditis elegans, 72 h), this molecule displayed a half-maximal effective concentration (EC50) of 76.2 ± 7.4 µM. This molecule also showed a concentration for a half-maximal effect (EC50) with C. elegans JD608 strain of 45.3 ± 4.92 µM. In data set [1], this molecule displayed a CC50 at 24 h of over 1000 µM. For the same molecule, the cytotoxic concentration (CC50) at 24 h in [2] was over 1000 µM. The EC50 in data set [3] (Trichinella spiralis, 72 h) was 147 ± 28.2 µM. In data set [4] (setting [6]), the “Log2 (FC) 1-Heptadecanoyl-sn-glycero-3-phosphocholine” value is reported as -1.6835, the “Log2 (FC) 3-Phosphoglyceric Acid” value was -1.0514, the “Log2 (FC) 7alpha-Hydroxy-4-cholesten-3-one” value is 2.1364 and the “Log2 (FC) Arachidonic acid” value is -1.1472. In data set [4] (setting [6]), the “Log2 (FC) Coenzyme q6” value was 1.8385, the “Log2 (FC) Deoxyguanosine” value was -2.4539, the “Log2 (FC) Inosine” value was -2.6373 and the “Log2 (FC) LacCer(d18:1/16:0)” value turned out to be 2.6728. In data set [4] (setting [6]), the “Log2 (FC) Lignoceric acid” value was found to be 4.0956, the “Log2 (FC) Linoleic acid” value was found to be 2.1922, the “Log2 (FC) Linolenic acid” value is recorded as 2.7081 and the “Log2 (FC) LysoPC(0:0/18:0)” value is reported as -1.4886. For the same molecule, in data set [4] (setting [6]), the “Log2 (FC) LysoPE(0:0/16:0)” value is given as -1.8636, the “Log2 (FC) LysoPE(0:0/18:2(9Z,12Z))” value was -1.4991, the “Log2 (FC) Menaquinone 4” value worked out at 2.2163 and the “Log2 (FC) N-Acetyl-D-Galactosamine” value is 4.5233. In addition, in [4] (setting [6]), the “Log2 (FC) PC(P-18:1(9Z)/P-16:0)” value is 2.1307, the “Log2 (FC) Phosphatidylethanolamine” value is on record as -1.0876, the “Log2 (FC) Tetradecanoylcarnitine” value is listed as -2.0664 and the “Log2 (FC) Vitamin K1” value is recorded as 1.8127. Besides, in data set [4] (setting [7]), the Down-regulated features worked out at 68 and the Up-regulated features entry is “Around 204”. Moreover, the Oral bioavailability in data set [5] is under 5%.

On to `O=c1cc(-c2ccc(O)cc2)oc2cc(O)cc(O)c12` [Apigenin, apigenin], for which the EC50 with C. elegans N2 strain (Caenorhabditis elegans, 72 h) is 218 ± 11.2 µM; in the data set on C. elegans CB347 strain (Caenorhabditis elegans, 72 h), 55.8 ± 4.89 µM; in the data set on C. elegans JD608 strain, 51.3 ± 1.46 µM; in data set [3] (Trichinella spiralis, 72 h), over 1000 µM. For the same molecule, the CC50 at 24 h in [1] is 53.3 ± 4.52 µM; in [2] it was over 1000 µM.

With `CCCSc1ccc2nc(NC(=O)OC)[nH]c2c1` [ABZ, albendazole, reference compound], the EC50 is 672 ± 73 µM with C. elegans N2 strain (Caenorhabditis elegans, 72 h); over 1000 µM in the data set on C. elegans CB347 strain (Caenorhabditis elegans, 72 h); 788 ± 22.6 µM in the data set with C. elegans JD608 strain; 129 ± 34.1 µM in [3] (Trichinella spiralis, 72 h). The CC50 at 24 h in data set [1] and in data set [2] was over 1000 µM each time.

Regarding `CC[C@H](C)[C@H]1O[C@]2(CC[C@@H]1C)C[C@@H]1C[C@@H](C/C=C(\C)[C@@H](O[C@H]3C[C@H](OC)[C@@H](O[C@H]4C[C@H](OC)[C@@H](O)[C@H](C)O4)[C@H](C)O3)[C@@H](C)/C=C/C=C3\CO[C@@H]4[C@H](O)C(C)=C[C@@H](C(=O)O1)[C@]34O)O2` [IVM, ivermectin, reference compound], the EC50 amounted to 17.7 ± 1.85 µM in the data set with C. elegans N2 strain (C. elegans N2 (wild type), L1, 72 h at 20 °C, motility, mean ± S.E.); 15.4 ± 6.07 µM in the data set with C. elegans CB347 strain (C. elegans CB347 (albendazole-resistant), L1, 72 h at 20 °C, motility, mean ± S.E.); 107 ± 7.89 µM in data set [3] (T. spiralis muscle-stage larvae, 72 h at 37 °C, motility, mean ± S.E.). Moreover, the 50% cytotoxic concentration (CC50) was found to be 14.9 ± 1.39 µM in the data set on HepG2 cells and 20 ± 5.28 µM in the data set with Caco-2 cells.
